The text below walks through data of ChEMBL document CHEMBL1146866, “Structural determinants for the membrane interaction of novel bioactive undecapeptides derived from gaegurin 5” (J Med Chem, 2006).

One test deals with A498. Description: Antitumor activity against human A498 cell line.
The subject of test [1] is RBCs. Description: Hemolytic activity against human red blood cells at 100 ug/ml. Format: functional, Erythrocyte. The method in brief: (§1)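 Human erythrocytes exposed to peptide. Hemolysis expressed as % relative to lysis by 0.2% Triton X-100.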
For a further test, the system named is NCI-H630. Briefly: Antitumor activity against human NCI-H630 cell line. Format: functional, cell-based.
Test [2] deals with RBCs. Description: Hemolytic activity against human red blood cells at 400 ug/ml. Format: functional, Erythrocyte. A digest of the protocol:
as §1

In the next test the test system is MCF7. Briefly: Antitumor activity against human MCF7 cell line. Format: functional, cell-based.
In a further test the test system is SK-MEL-2. Briefly: Antitumor activity against human SK-MEL-2 cell line. Format: functional, cell-based.
In test [3] the test system is RBCs. Briefly: Hemolytic activity against human red blood cells at 300 ug/ml. Format: functional, Erythrocyte. The method in brief:
as §1

In a further test the test system is SK-OV-3. Briefly: Antitumor activity against human SKOV3 cell line. Format: functional, cell-based.
For another test, the system named is HCT-116. Briefly: Antitumor activity against human HCT116 cell line. Format: functional, cell-based.
A further test deals with PC-3. Briefly: Antitumor activity against human PC3 cell line. Format: functional, cell-based.
For a further test, the system named is MCF10. Description: Antitumor activity against human MCF10a cell line.
For the next test, the system named is A549. Description: Antitumor activity against human A549 cell line.
For test [4], the system named is RBCs. Briefly: Hemolytic activity against human red blood cells at 200 ug/ml. Format: functional, Erythrocyte. A digest of the protocol: as §1
The next test has as its system MKN-45. Briefly: Antitumor activity against human MKN45 cell line. Format: functional, cell-based.

Where a SMILES comes first, the peptide text is derived from it.

For H-FLGWLFKVASK-OH, the half-maximal inhibitory concentration (IC50) (in general, the concentration at which inhibition is half-maximal) in the test on A498 amounted to 56.5 µM; with NCI-H630, 58.6 µM; with MCF7, 59.6 µM; in the test with SK-MEL-2 it was 23.5 µM; with SK-OV-3, 71.1 µM; in the test with HCT-116, 23.5 µM. Moreover, the IC50 was found to be 95.5 µM in the test with PC-3, 240 µM with MCF10, 82 µM in the test on A549 and 63.8 µM in the test with MKN-45. Moreover, the concentration for an effect of 90% (IC90) – broadly, the point of the concentration-response curve where the effect stands at 90% – in the test with A498 stood at 83.2 µM; with NCI-H630 it was 81.3 µM; in the test on MCF7 (read-out: IC90) it was 110 µM; in the test on SK-MEL-2, 46.8 µM; in the test on SK-OV-3, 89.1 µM; with HCT-116, 56.2 µM. The IC90 came to 112 µM in the test on PC-3, 102 µM in the test with A549 and 85.1 µM in the test on MKN-45. Also, the Activity with RBCs [1] is reported as 6.52%; in the test with RBCs [2], 9.24%; in the test on RBCs [3] it was 7.12%; with RBCs [4] it was 6.82%.

Turning to H-FLGALFKWASK-OH, the IC50 was determined as 169 µM with A498; 102 µM in the test on NCI-H630; 157 µM with MCF7; 119 µM in the test on SK-OV-3; 114 µM in the test with HCT-116; 137 µM in the test with PC-3. The 50% inhibitory concentration (IC50) in the test on MCF10 is 343 µM; in the test on A549 it was 330 µM; with MKN-45, 113 µM. In addition, the Activity was 6.21% in the test with RBCs [1], 6.67% with RBCs [2], 6.36% in the test on RBCs [3] and 6.36% in the test with RBCs [4]. The IC90 with NCI-H630 worked out at 117 µM; in the test on MCF7 (read-out: IC90), 229 µM; with SK-OV-3 it was 166 µM; in the test on HCT-116, 170 µM; with PC-3, 195 µM; in the test with MKN-45, 151 µM.

In the test on RBCs [1], H-FLGALFKVASKVL-OH gave an Activity of 25.8%.

With H-FLGALFKVASK-OH, the Activity was determined as 6.06% with RBCs [1], 6.21% with RBCs [2], 6.06% in the test with RBCs [3] and 6.06% with RBCs [4].

In the case of `CC[C@H](C)[C@H](NC(=O)[C@H](C)NC(=O)[C@H](CS)NC(=O)[C@H](CCCCN)NC(=O)[C@@H](NC(=O)[C@H](CO)NC(=O)[C@@H]1CCCN1C(=O)[C@H](CC(C)C)NC(=O)[C@@H](NC(=O)[C@H](CCCCN)NC(=O)[C@H](CO)NC(=O)[C@H](C)NC(=O)[C@@H](NC(=O)[C@H](CCCCN)NC(=O)[C@H](Cc1ccccc1)NC(=O)[C@H](CC(C)C)NC(=O)[C@H](C)NC(=O)CNC(=O)[C@H](CC(C)C)NC(=O)[C@@H](N)Cc1ccccc1)C(C)C)C(C)C)C(C)C)C(=O)N[C@H](C(=O)N[C@@H](CCCCN)C(=O)N[C@@H](CCCCN)C(=O)N[C@@H](CS)C(=O)O)[C@@H](C)O` (H-FLGALFKVASKVLPSVKCAITKKC-OH), the IC50 in the test on A498 came to 54.1 µM; in the test on NCI-H630, 16.4 µM; with MCF7, 72 µM; in the test on SK-MEL-2, 18.6 µM; with SK-OV-3, 15 µM; in the test with HCT-116 it was 44.4 µM. Besides, the half-inhibitory concentration (IC50) came to 17.1 µM in the test with PC-3, 57.1 µM in the test with A549 and 13.7 µM in the test with MKN-45. The compound further registered an Activity in the test with RBCs [1] of 6.8%. Besides, the 90% effect concentration (IC90) was found to be 25.1 µM in the test on NCI-H630; 93.3 µM in the test on MCF7; 18.2 µM in the test on SK-MEL-2; 23.4 µM in the test with SK-OV-3; 89.1 µM in the test with HCT-116; 22.9 µM in the test with PC-3. Moreover, the values for the IC90 with A549 and with MKN-45 were 89.1 µM and 24 µM, respectively.

In the case of `CC(=O)O[C@H]1C(=O)[C@@]2(C)[C@H]([C@H](OC(=O)c3ccccc3)[C@]3(O)C[C@H](OC(=O)[C@H](O)[C@@H](NC(=O)c4ccccc4)c4ccccc4)C(C)=C1C3(C)C)[C@]1(OC(C)=O)CO[C@@H]1C[C@@H]2O` [PACLITAXEL], the IC90 with A498 was found to be 0.229 µM; in the test on NCI-H630, 0.372 µM; in the test with MCF7 (read-out: IC90), 0.015 µM; in the test on SK-MEL-2 it was 0.037 µM; with SK-OV-3, 0.071 µM; in the test on HCT-116, 0.008 µM. The IC90 in the test with PC-3 amounted to 0.832 µM; in the test on A549, 0.041 µM; with MKN-45, 0.204 µM. Further, the midpoint of inhibition in the test with SK-OV-3, the IC50, lay at 0.005 µM.
